Activity calls are given as the source filed them. The calls are words filed in the database; no cut-off is given here.
Legend:
[1] = Cytotoxicity against MDBK cells by MTT assay; type: cell-based, Bos taurus; conditions: cattle
Summary of the method: (§1)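 Assays were run in MDBK cells. BVDV antiviral activity was measured by virus yield reduction and reported as EC50. Cytotoxicity was measured by MTT assay and reported as CC50.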

[2] = system: Bovine viral diarrhea virus 1; assay: Reduction of BVDV E2 protein mobility rate infected in MDBK cells at EC50 after 22 hrs by Western blot analysis; type: functional, organism-based
Summary of the method: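 MDBK cells were infected with BVDV at MOI 1 for 1 h, then mock-treated or compound-treated. Cells were harvested 22 h post-infection. Lysates were run on electrophoresis and Western blotted, detecting BVDV E2 glycoprotein and β-actin loading control simultaneously.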

Tacaribe virus = assay: Antiviral activity against Tacaribe virus infected in human Huh7.5 cells; type: functional, organism-based; conditions: Mammarenavirus tacaribeense, Huh-7
Dengue virus = assay: Antiviral activity against Dengue virus infected in BHK cells; type: functional, organism-based
[3] = system: Bovine viral diarrhea virus 1; assay: Antiviral activity against BVDV infected in MDBK cells assessed as reduction of viral yield; type: functional, organism-based; conditions: Bovine viral diarrhea virus isolates and strains; summary of the method: as §1
[4] = Cytotoxicity against BHK cells by MTT assay; type: cell-based, Mesocricetus auratus; conditions: hamster
[5] = Cytotoxicity against human Huh7.5 cells by MTT assay; type: cell-based, Huh-7

Compound | CC50 [1] [µM] | Activity [2] | EC50 (Tacaribe virus) [µM] | EC50 (Dengue virus) [µM] | EC50 [3] [µM] | CC50 [4] [µM] | CC50 [5] [µM]
CC(C)(C)C(=O)N(CCCCCCN1C[C@H](O)[C@@H](O)[C@H](O)[C@H]1CO)c1ccc(F)cc1F | > 500 | Active | 2.5 | 2.2 | 0.25 | > 500 | > 500
CC1CCCCC1NCCCCCCN1C[C@H](O)[C@@H](O)[C@H](O)[C@H]1CO (stereo partly specified) | > 500 | inactive |  |  | > 100 |  | 
CC(C)(C)CC(=O)N(CCCCCCN1C[C@H](O)[C@@H](O)[C@H](O)[C@H]1CO)C1CCCCC1 | > 500 | Active | 0.4 | 1.5 | 0.18 | > 500 | > 500
CC(C)(C)C(=O)N(CCCCCCN1C[C@H](O)[C@@H](O)[C@H](O)[C@H]1CO)C1CCCCCCC1 | 270 |  | 0.29 | 0.8 | 0.24 | 208 | 150
CC(C)(C)C(=O)N(CCCCCCN1C[C@H](O)[C@@H](O)[C@H](O)[C@H]1CO)c1cc(F)ccc1F | > 500 |  | 0.62 | 5.4 | 0.4 | > 500 | > 500
CC1CCCCC1N(CCCCCCN1C[C@H](O)[C@@H](O)[C@H](O)[C@H]1CO)C(=O)C(C)(C)C (stereo partly specified) | > 500 | Active | 0.2 | 0.32 | 0.22 | > 500 | 310
CC(C)(C)C(=O)N(CCCCCCN1C[C@H](O)[C@@H](O)[C@H](O)[C@H]1CO)C1CCCCC1 | > 500 | Active | 0.2 | 0.28 | 0.2 | > 500 | 500
CC(=O)N(CCCCCCN1C[C@H](O)[C@@H](O)[C@H](O)[C@H]1CO)c1ccc(F)cc1F | > 500 | Active |  |  | 6 |  | 
CC(=O)N(CCCCCCN1C[C@H](O)[C@@H](O)[C@H](O)[C@H]1CO)C1CCCCC1 | > 500 |  | 1 | 14 | 0.28 | > 500 | > 500
CC(C)(C)C(=O)N(CCCCCCN1C[C@H](O)[C@@H](O)[C@H](O)[C@H]1CO)C1CCCC1 | > 500 |  | 4 | 2 | 0.85 | > 500 | > 500
CC(C)(C)C(=O)N(CCCCCCN1C[C@H](O)[C@@H](O)[C@H](O)[C@H]1CO)C1CC1 | > 500 | Active |  | 8.8 | 3.75 | > 500 | 
OC[C@@H]1[C@@H](O)[C@H](O)[C@@H](O)CN1CCCCCCN(C1CCCCC1)C1CCCCC1 | > 500 | Active |  |  | 6.3 |  | 
CC1CCCCC1N(CCCCCCN1C[C@H](O)[C@@H](O)[C@H](O)[C@H]1CO)C(=O)OC(C)(C)C (stereo partly specified) | 250 | Active | 0.3 | 0.3 | 0.4 | 230 | 240
CC(=O)N(CCCCCCN1C[C@H](O)[C@@H](O)[C@H](O)[C@H]1CO)c1cc(F)ccc1F | > 500 |  |  |  | 5 |  | 
CC(C)(C)C(=O)N(CCCCCCN1C[C@H](O)[C@@H](O)[C@H](O)[C@H]1CO)C1CCC1 | > 500 |  |  | 1.9 | 0.8 | > 500 | 
CC(C)(C)C(=O)N(CCCCCCN1C[C@H](O)[C@@H](O)[C@H](O)[C@H]1CO)C1CCCCCC1 | > 500 |  | 1 | 0.8 | 0.4 | > 500 | > 500
CC(C)(C)C(=O)N(CCCCCCN1C[C@H](O)[C@@H](O)[C@H](O)[C@H]1CO)C12CC3CC(CC(C3)C1)C2 | 420 |  | 0.21 | 1.38 | 0.21 | > 500 | 170
CC(C)(C)C(=O)N(CCCCCCN1C[C@H](O)[C@@H](O)[C@H](O)[C@H]1CO)C1C2CC3CC(C2)CC1C3 (stereo partly specified) | 180 |  | 0.5 | 0.125 | 0.31 | 192 | 125
CC(C)(C)OC(=O)NCCCCCCN1C[C@H](O)[C@@H](O)[C@H](O)[C@H]1CO | > 500 | Active |  |  | 2.5 |  | 
C[C@H]1CCCC[C@@H]1OCCCCCCN1C[C@H](O)[C@@H](O)[C@H](O)[C@H]1CO |  |  |  |  | 3.3 |  | 
